From ChEMBL document CHEMBL3124772, “Design, synthesis, and evaluation of conformationally restricted acetanilides as potent and selective β3 adrenergic receptor agonists for the treatment of overactive bladder” (J Med Chem, 2014)
Blank lines part the entries; values can stand above or below the molecule they belong to.

Key:
[1] = Half life in rhesus monkey at 3 mg/kg, iv; type: ADME, organism-based, Macaca mulatta; parameters: dose 3 mg/kg, route intravenous; conditions: in vivo
[2] = Plasma clearance in rhesus monkey at 3 mg/kg, iv; type: ADME, organism-based, Macaca mulatta; parameters: dose 3 mg/kg, route intravenous
[3] = Half life in Sprague-Dawley rat at 3 mg/kg, iv; type: ADME, organism-based; parameters: dose 3 mg/kg, route intravenous; conditions: in vivo
[4] = Lipophilicity, log D of the compound at pH 7.3; type: physicochemical; conditions: buffer
[5] = Fraction unbound in Sprague-Dawley rat plasma at 3 mg/kg, iv; type: ADME, organism-based; parameters: dose 3 mg/kg, route intravenous
[6] = Half life in Beagle dog at 3 mg/kg, iv; type: ADME, organism-based, Canis lupus familiaris; parameters: dose 3 mg/kg, route intravenous; conditions: in vivo
[7] = Plasma clearance in Sprague-Dawley rat at 3 mg/kg, iv; type: ADME, organism-based; parameters: dose 3 mg/kg, route intravenous
[8] = Oral bioavailability in rhesus monkey at 10 mg/kg; type: ADME, organism-based, Macaca mulatta; conditions: in vivo
[9] = Fraction unbound in Beagle dog plasma at 3 mg/kg, iv; type: ADME, organism-based, Canis lupus familiaris; parameters: dose 3 mg/kg, route intravenous
[10] = Fraction unbound in rhesus monkey plasma at 3 mg/kg, iv; type: ADME, organism-based, Macaca mulatta; parameters: dose 3 mg/kg, route intravenous
[11] = Plasma clearance in Beagle dog at 3 mg/kg, iv; type: ADME, organism-based, Canis lupus familiaris; parameters: dose 3 mg/kg, route intravenous
[12] = Intrinsic clearance in dog liver microsomes; type: ADME, Canis lupus familiaris; conditions: read-out: CLH
Cytochrome P450 2C9 = Cytochrome P450 2C9 (Homo sapiens, UniProt P11712); assay: Inhibition of CYP2C9 in human liver microsomes assessed as diclofenac alpha'-hydroxylation; type: ADME
[13] = target: Beta-3 adrenergic receptor (Canis lupus familiaris, UniProt O02662); assay: Agonist activity at dog beta-3 adrenergic receptor expressed in CHO cells assessed as increase in intracellular cAMP accumulation after 30 mins by time-resolved fluorescence assay; type: functional, cell-based
Summary of the method: (§1)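 CHO cells stably transfected with cloned β3-AR, harvested after 3 days subculture with enzyme-free dissociation, 6000 cells in HBSS with 5 mM HEPES, 0.1% BSA and 0.6 mM IBMX. Ligand at 10⁻¹⁰ to 10⁻⁵ M final, 30 min room temperature with labeled cAMP antibody; LANCE TR-FRET read after 1 h detection, cAMP from standard curve.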

[14] = Half life in rhesus monkey at 1 mg/kg, iv and 2 mg/kg, po; type: ADME, organism-based, Macaca mulatta; conditions: in vivo
Plasma [15] = assay: Unbound plasma concentration in acetic acid-induced Sprague-Dawley rat bladder hyperactivity model at 1 mg/kg, iv administered as 1 to 2 hrs infusion; type: ADME, organism-based; parameters: dose 1 mg/kg, route intravenous; conditions: in vivo
Cytochrome P450 3A4 = Cytochrome P450 3A4 (Homo sapiens, UniProt P08684); assay: Inhibition of CYP3A4 in human liver microsomes assessed as testosterone 6beta-hydroxylation; type: ADME
[16] = target: Beta-3 adrenergic receptor (Macaca mulatta, UniProt Q28524); assay: Agonist activity at rhesus monkey beta-3 adrenergic receptor expressed in CHO cells assessed as increase in intracellular cAMP accumulation after 30 mins by time-resolved fluorescence assay; type: functional, cell-based; summary of the method: as §1
[17] = target: Beta-3 adrenergic receptor (Canis lupus familiaris) (UniProt O02662); assay: Agonist activity at dog beta-3 adrenergic receptor expressed in CHO cells assessed as increase in intracellular cAMP accumulation at 10^-10 to 10^-5 M after 30 mins by time-resolved fluorescence assay relative to R-(-)isoproterenol; type: functional, cell-based; summary of the method: as §1
[18] = Fraction unbound in Beagle dog plasma at 1 mg/kg, iv and 2 mg/kg, po; type: ADME, organism-based, Canis lupus familiaris
Rattus norvegicus [19] = assay: Reduction of micturition pressure at 1.2 uM unbound plasma level in acetic acid-induced Sprague-Dawley rat bladder hyperactivity model at 10 mg/kg, iv administered as 1 to 2 hrs infusion relative to vehicle-treated control; type: functional; parameters: scale not given: the % may be the effect or the level left
[20] = Fraction unbound in Sprague-Dawley rat plasma at 1 mg/kg, iv and 2 mg/kg, po; type: ADME, organism-based; conditions: Sprague-Dawley, plasma
Plasma [21] = assay: Unbound plasma concentration in acetic acid-induced Sprague-Dawley rat bladder hyperactivity model at 3 mg/kg, iv administered as 1 to 2 hrs infusion; type: ADME, organism-based; parameters: dose 3 mg/kg, route intravenous; conditions: in vivo
[22] = target: Voltage-dependent L-type calcium channel subunit alpha-1C (Homo sapiens, UniProt Q13936); assay: Displacement of [3H]-diltiazem from human CaV1.2
[23] = target: Beta-3 adrenergic receptor (Macaca mulatta) (UniProt Q28524); assay: Agonist activity at rhesus monkey beta-3 adrenergic receptor expressed in CHO cells assessed as increase in intracellular cAMP accumulation at 10^-10 to 10^-5 M after 30 mins by time-resolved fluorescence assay relative to R-(-)isoproterenol; type: functional, cell-based; summary of the method: as §1
[24] = Plasma clearance in Beagle dog at 1 mg/kg, iv and 2 mg/kg, po; type: ADME, organism-based, Canis lupus familiaris
[25] = Oral bioavailability in Beagle dog at 2 mg/kg; type: ADME, organism-based, Canis lupus familiaris; conditions: in vivo
[26] = target: Sodium-dependent serotonin transporter (Homo sapiens, UniProt P31645); assay: Inhibition of human SERT expressed in HEK293 cells incubated for 30 mins prior to fluorescent substrate addition measured after 30 mins by fluorescent dye uptake assay; type: cell-based
Summary of the method: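 HEK293 stably expressing human SERT, 20000 cells/well plated overnight at 37 °C, then in HBSS with 20 mM HEPES and 0.1% BSA. Compound added from 100× DMSO stock, 30 min at 37 °C, then fluorescent transporter substrate for 30 more min. Fluorescence read at 440/520 nm, normalized to DMSO (0%) and 10 μM fluoxetine (100%), four-parameter fit for IC50.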

[27] = target: T1, Beta-3 adrenergic receptor (Homo sapiens, UniProt P13945); assay: Agonist activity at human beta-3 adrenergic receptor expressed in CHO cells assessed as increase in intracellular cAMP accumulation at 10^-10 to 10^-5 M after 30 mins by time-resolved fluorescence assay relative to R-(-)isoproterenol; type: functional, cell-based; summary of the method: as §1
Target sequence in this assay (P13945 whole entry, looked up): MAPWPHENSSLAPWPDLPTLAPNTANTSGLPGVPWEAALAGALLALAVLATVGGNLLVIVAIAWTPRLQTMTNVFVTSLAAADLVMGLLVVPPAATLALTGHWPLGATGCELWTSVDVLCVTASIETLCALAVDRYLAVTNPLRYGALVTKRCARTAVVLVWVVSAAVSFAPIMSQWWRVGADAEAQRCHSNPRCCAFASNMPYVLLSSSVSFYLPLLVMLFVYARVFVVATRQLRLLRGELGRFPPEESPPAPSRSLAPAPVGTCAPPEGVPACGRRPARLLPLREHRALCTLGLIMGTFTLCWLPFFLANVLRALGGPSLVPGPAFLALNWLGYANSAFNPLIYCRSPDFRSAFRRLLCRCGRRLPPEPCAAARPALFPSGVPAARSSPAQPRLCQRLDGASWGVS

Cytochrome P450 2D6 = Cytochrome P450 2D6 (Homo sapiens, UniProt P10635); assay: Inhibition of CYP2D6 in human liver microsomes assessed as dextromethorphan O-demethylation; type: ADME
[28] = Apparent permeability in MDCK2 cells; type: ADME, cell-based, Canis lupus familiaris, MDCK-II; conditions: dog, MDCK
[29] = Half life in Beagle dog at 1 mg/kg, iv and 2 mg/kg, po; type: ADME, organism-based, Canis lupus familiaris; conditions: in vivo
[30] = target: Beta-2 adrenergic receptor (Homo sapiens, UniProt P07550); assay: Displacement of [125I]-cyanopindolol from recombinant human beta-2 adrenergic receptor expressed in CHO cell membranes after 1 hr by scintillation counting analysis
[31] = Oral bioavailability in Sprague-Dawley rat at 2 mg/kg; type: ADME, organism-based; conditions: in vivo
[32] = target: Beta-3 adrenergic receptor (Rattus norvegicus) (UniProt P26255); assay: Agonist activity at rat beta-3 adrenergic receptor expressed in CHO cells assessed as increase in intracellular cAMP accumulation at 10^-10 to 10^-5 M after 30 mins by time-resolved fluorescence assay relative to R-(-)isoproterenol; type: functional, cell-based; summary of the method: as §1
[33] = target: T1, Beta-3 adrenergic receptor; assay: Agonist activity at human beta-3 adrenergic receptor expressed in CHO cells assessed as increase in intracellular cAMP accumulation after 30 mins by time-resolved fluorescence assay; type: functional, cell-based; summary of the method: as §1
Target sequence in this assay (P13945 whole entry): as the sequence (P13945 whole entry, looked up) above

Plasma [34] = assay: Unbound plasma concentration in acetic acid-induced Sprague-Dawley rat bladder hyperactivity model at 10 mg/kg, iv administered as 1 to 2 hrs infusion; type: ADME, organism-based; parameters: dose 10 mg/kg, route intravenous; conditions: in vivo
[35] = target: Beta-3 adrenergic receptor (Rattus norvegicus, UniProt P26255); assay: Agonist activity at rat beta-3 adrenergic receptor expressed in CHO cells assessed as increase in intracellular cAMP accumulation after 30 mins by time-resolved fluorescence assay; type: functional, cell-based; summary of the method: as §1
[36] = target: Beta-1 adrenergic receptor (Homo sapiens, UniProt P08588); assay: Displacement of [125I]-cyanopindolol from recombinant human beta-1 adrenergic receptor expressed in CHO cell membranes after 1 hr by scintillation counting analysis
[37] = Intrinsic clearance in rat liver microsomes; type: ADME; conditions: read-out: CLH
[38] = Fraction unbound in rhesus monkey plasma at 1 mg/kg, iv and 2 mg/kg, po; type: ADME, organism-based, Macaca mulatta
[39] = Half life in Sprague-Dawley rat at 1 mg/kg, iv and 2 mg/kg, po; type: ADME, organism-based; conditions: in vivo
[40] = target: Sodium channel protein type 5 subunit alpha (Homo sapiens, UniProt Q14524); assay: Inhibition of human NaV1.5
[41] = Intrinsic clearance in monkey liver microsomes; type: ADME, Macaca mulatta, Microsome; conditions: rhesus monkey, read-out: CLH
[42] = Plasma clearance in Sprague-Dawley rat at 1 mg/kg, iv and 2 mg/kg, po; type: ADME, organism-based
[43] = Oral bioavailability in rhesus monkey at 2 mg/kg; type: ADME, organism-based, Macaca mulatta; conditions: in vivo
[44] = Intrinsic clearance in human liver microsomes; type: ADME; conditions: read-out: CLH
[45] = Plasma clearance in rhesus monkey at 1 mg/kg, iv and 2 mg/kg, po; type: ADME, organism-based, Macaca mulatta
Rattus norvegicus [46] = assay: Reduction of micturition pressure in iv dosed acetic acid-induced Sprague-Dawley rat bladder hyperactivity model administered as 1 to 2 hrs infusion; type: functional, organism-based
Homo sapiens = species: Homo sapiens; assay: Selectivity ratio of IC50 for human SERT to EC50 for human beta-3 adrenergic receptor
[47] = target: Voltage-gated inwardly rectifying potassium channel KCNH2 (Homo sapiens, UniProt Q12809); assay: Inhibition of human ERG
Rattus norvegicus [48] = assay: Reduction of micturition pressure at 27 uM unbound plasma level in acetic acid-induced Sprague-Dawley rat bladder hyperactivity model at 10 mg/kg, iv administered as 1 to 2 hrs infusion relative to vehicle-treated control; type: functional; parameters: scale not given: the % may be the effect or the level left

Chain of Beta-3 adrenergic receptor (Macaca mulatta, UniProt Q28524) (Q28524 whole entry): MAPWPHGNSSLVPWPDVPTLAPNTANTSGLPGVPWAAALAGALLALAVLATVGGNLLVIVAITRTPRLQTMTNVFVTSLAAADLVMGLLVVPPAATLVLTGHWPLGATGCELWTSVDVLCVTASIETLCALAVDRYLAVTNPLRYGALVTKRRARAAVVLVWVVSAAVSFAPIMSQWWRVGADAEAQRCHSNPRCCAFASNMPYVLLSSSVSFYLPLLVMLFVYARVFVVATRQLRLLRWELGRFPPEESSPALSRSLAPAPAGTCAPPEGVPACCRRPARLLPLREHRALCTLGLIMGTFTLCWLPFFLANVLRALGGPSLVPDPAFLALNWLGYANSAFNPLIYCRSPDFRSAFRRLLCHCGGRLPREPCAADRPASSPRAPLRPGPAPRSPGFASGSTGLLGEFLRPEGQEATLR
Chain of Beta-3 adrenergic receptor (Macaca mulatta) (Q28524 whole entry): as above
Chain of Cytochrome P450 2C9 (P11712 whole entry): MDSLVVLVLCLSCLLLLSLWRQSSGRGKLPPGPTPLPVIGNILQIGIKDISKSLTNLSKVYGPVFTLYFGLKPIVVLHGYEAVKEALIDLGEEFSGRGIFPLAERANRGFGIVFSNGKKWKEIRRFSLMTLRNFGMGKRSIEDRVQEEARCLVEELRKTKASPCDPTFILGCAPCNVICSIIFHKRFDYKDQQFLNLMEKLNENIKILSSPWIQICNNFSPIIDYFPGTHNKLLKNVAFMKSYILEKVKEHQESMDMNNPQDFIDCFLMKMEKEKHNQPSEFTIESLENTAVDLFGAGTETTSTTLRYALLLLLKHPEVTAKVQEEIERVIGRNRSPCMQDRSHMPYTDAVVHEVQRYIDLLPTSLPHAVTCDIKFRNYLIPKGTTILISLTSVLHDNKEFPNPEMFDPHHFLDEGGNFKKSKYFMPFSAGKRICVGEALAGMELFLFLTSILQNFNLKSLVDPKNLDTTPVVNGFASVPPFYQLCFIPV
Chain of Cytochrome P450 3A4 (P08684 whole entry): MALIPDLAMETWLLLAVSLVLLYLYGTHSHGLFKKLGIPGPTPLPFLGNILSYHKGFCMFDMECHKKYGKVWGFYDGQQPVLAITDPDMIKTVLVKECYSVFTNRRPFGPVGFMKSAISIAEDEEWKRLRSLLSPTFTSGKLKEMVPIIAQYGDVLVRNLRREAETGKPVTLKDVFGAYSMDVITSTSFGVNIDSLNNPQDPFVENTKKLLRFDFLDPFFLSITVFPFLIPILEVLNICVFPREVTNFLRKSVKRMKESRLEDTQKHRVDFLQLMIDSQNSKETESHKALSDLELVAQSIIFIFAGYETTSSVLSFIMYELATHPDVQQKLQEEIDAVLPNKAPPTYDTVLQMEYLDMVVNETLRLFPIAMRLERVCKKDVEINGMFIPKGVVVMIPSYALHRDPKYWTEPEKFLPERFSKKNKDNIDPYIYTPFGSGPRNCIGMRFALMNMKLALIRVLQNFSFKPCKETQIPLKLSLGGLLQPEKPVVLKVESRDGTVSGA
Chain of Beta-3 adrenergic receptor (Rattus norvegicus, UniProt P26255) (P26255 whole entry): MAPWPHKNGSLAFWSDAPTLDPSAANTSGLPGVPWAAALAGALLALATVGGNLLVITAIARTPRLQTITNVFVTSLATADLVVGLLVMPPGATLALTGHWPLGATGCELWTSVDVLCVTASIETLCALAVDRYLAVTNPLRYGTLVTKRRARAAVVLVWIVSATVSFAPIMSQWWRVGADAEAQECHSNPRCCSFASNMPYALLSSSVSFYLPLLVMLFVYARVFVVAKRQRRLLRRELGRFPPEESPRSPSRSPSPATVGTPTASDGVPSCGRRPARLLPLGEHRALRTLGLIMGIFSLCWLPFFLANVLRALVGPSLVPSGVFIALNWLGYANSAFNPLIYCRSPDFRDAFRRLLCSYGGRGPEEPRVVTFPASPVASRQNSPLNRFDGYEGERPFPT
Chain of Beta-3 adrenergic receptor (Rattus norvegicus) (P26255 whole entry): as above
Chain of Sodium-dependent serotonin transporter (P31645 whole entry): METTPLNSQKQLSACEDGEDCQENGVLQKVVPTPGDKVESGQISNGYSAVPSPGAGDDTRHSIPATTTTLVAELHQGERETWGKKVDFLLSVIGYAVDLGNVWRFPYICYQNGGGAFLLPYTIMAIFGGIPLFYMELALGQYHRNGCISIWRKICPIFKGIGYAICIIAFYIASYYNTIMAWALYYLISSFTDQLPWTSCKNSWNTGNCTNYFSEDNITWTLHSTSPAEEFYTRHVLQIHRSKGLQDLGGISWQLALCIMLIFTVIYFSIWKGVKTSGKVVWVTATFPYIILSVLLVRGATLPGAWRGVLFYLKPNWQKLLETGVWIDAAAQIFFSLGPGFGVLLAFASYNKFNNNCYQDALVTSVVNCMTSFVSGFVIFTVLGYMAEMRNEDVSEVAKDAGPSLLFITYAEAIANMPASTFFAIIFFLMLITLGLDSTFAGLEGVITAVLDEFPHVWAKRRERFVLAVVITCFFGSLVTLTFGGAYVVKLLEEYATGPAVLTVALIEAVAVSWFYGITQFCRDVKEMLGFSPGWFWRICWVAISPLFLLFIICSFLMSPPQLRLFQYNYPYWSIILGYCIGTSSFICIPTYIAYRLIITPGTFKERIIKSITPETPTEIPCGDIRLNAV
Chain of Cytochrome P450 2D6 (P10635 whole entry): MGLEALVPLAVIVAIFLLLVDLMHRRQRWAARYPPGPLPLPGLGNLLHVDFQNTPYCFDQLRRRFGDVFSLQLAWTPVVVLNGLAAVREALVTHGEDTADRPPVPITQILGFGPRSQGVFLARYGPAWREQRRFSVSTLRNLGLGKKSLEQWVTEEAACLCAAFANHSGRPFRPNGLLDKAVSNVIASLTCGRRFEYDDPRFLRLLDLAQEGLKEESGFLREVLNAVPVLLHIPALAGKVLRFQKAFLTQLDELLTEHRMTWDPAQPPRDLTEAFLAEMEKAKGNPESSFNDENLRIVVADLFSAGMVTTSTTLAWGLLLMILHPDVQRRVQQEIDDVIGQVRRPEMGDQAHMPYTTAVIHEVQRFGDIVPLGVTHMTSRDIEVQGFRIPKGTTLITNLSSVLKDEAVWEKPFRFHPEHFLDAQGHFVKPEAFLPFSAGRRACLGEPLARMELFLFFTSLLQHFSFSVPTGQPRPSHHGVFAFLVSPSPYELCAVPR
Chain of Beta-3 adrenergic receptor (Canis lupus familiaris) (O02662 whole entry): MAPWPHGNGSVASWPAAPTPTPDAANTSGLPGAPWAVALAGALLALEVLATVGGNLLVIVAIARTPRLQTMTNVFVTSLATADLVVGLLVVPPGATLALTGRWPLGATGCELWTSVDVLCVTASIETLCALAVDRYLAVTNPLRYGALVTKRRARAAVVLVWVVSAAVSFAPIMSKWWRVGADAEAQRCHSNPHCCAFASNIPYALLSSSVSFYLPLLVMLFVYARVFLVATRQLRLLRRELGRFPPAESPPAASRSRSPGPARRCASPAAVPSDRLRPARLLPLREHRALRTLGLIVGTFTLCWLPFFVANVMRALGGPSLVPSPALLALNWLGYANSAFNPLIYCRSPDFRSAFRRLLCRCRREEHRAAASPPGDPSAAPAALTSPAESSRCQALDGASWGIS
Chain of Beta-3 adrenergic receptor (Canis lupus familiaris, UniProt O02662) (O02662 whole entry): as above
Chain of Beta-2 adrenergic receptor (P07550 whole entry): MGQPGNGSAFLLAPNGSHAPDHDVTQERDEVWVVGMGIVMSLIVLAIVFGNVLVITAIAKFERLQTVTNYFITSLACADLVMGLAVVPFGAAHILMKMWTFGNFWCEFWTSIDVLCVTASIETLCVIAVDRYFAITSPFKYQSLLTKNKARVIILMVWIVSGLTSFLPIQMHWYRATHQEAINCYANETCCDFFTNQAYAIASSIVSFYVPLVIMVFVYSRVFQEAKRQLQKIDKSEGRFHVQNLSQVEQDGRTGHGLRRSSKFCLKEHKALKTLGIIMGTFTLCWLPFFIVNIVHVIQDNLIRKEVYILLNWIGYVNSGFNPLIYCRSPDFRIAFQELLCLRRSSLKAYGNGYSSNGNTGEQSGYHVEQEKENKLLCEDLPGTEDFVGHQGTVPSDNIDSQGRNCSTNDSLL
Chain of Beta-1 adrenergic receptor (P08588 whole entry): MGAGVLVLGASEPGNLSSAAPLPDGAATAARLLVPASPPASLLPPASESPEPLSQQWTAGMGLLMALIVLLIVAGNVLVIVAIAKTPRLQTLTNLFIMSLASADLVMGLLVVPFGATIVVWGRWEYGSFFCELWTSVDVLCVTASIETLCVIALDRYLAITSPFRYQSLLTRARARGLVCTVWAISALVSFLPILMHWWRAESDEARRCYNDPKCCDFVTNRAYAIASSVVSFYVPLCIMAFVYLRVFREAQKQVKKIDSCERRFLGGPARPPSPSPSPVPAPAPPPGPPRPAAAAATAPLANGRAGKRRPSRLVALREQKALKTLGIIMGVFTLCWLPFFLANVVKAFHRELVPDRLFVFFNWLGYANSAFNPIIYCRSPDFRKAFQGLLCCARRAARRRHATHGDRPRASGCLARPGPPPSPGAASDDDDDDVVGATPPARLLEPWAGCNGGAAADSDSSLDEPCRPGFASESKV

half-life [1]: 9 h
clearance [2]: 19 mL/min/kg
half-life [3]: 8 h
logD [4]: 4.6
fraction unbound [5]: 0.02
half-life [6]: 14 h
clearance [7]: 62 mL/min/kg
bioavailability [8]: 4%
fraction unbound [9]: 0.02
fraction unbound [10]: 0.02
clearance [11]: 20 mL/min/kg
SMILES: O=S(=O)(Nc1ccc(CCNC[C@H](O)c2cccnc2)cc1)c1ccc(-c2nc(-c3ccc(C(F)(F)F)cc3)cs2)cc1

CLint scaled [12]: < 10 mL/min/kg
IC50 (Cytochrome P450 2C9): > 100000 nM
EC50 [13]: 5 nM
half-life [14]: 2 h
Cp(f) (Plasma [15]): 90 nM
IC50 (Cytochrome P450 3A4): > 100000 nM
EC50 [16]: 2 nM
Activity [17]: 82%
fraction unbound [18]: 0.7
fraction unbound [20]: 0.19
logD [4]: 0.9
Cp(f) (Plasma [21]): 260 nM
Activity [23]: 98%
clearance [24]: 27 mL/min/kg
bioavailability [25]: 67%
IC50 [26]: 422 nM
Activity [27]: 103%
IC50 (Cytochrome P450 2D6): 78800 nM
Papp [28]: 13 ×10⁻⁶ cm/s
half-life [29]: 6 h
IC50 [30]: > 20000 nM
bioavailability [31]: 41%
Activity [32]: 89%
EC50 [33]: 1.36 nM
Cp(f) (Plasma [34]): 1170 nM
EC50 [35]: 27.6 nM
IC50 [36]: > 20000 nM
CLint scaled [37]: < 15 mL/min/kg
fraction unbound [38]: 1
half-life [39]: 2 h
CLint scaled [41]: 205 mL/min/kg
clearance [42]: 33 mL/min/kg
bioavailability [43]: 8%
CLint scaled [44]: < 10 mL/min/kg
clearance [45]: 36 mL/min/kg
SMILES: O=C(Nc1ccc(C[C@@H]2CC[C@H]([C@H](O)c3cccnc3)N2)cc1)[C@@H]1CCc2scnc21
Activity (Rattus norvegicus [19]): 59%
IC50 [22]: > 30000 nM
IC50 [40]: > 30000 nM
Activity (Rattus norvegicus [46]): Dose-dependent effect

CLint scaled [12]: 31 mL/min/kg
IC50 (Cytochrome P450 2C9): > 100000 nM
EC50 [13]: 22 nM
half-life [14]: 4 h
Cp(f) (Plasma [15]): 2000 nM
Ratio IC50/EC50 (Homo sapiens): 243
IC50 (Cytochrome P450 3A4): > 100000 nM
EC50 [16]: 4.7 nM
Activity [17]: 86%
fraction unbound [18]: 0.7
fraction unbound [20]: 0.36
logD [4]: 0.9
Cp(f) (Plasma [21]): 7600 nM
Activity [23]: 93%
clearance [24]: 34 mL/min/kg
bioavailability [25]: 100%
IC50 [26]: 898 nM
Activity [27]: 84%
IC50 (Cytochrome P450 2D6): > 100000 nM
Papp [28]: 6 ×10⁻⁶ cm/s
half-life [29]: 8 h
IC50 [30]: > 20000 nM
bioavailability [31]: 35%
Activity [32]: 98%
EC50 [33]: 3.7 nM
Cp(f) (Plasma [34]): 26800 nM
EC50 [35]: 434 nM
IC50 [36]: > 20000 nM
CLint scaled [37]: 55 mL/min/kg
fraction unbound [38]: 1
half-life [39]: 3 h
CLint scaled [41]: 261 mL/min/kg
clearance [42]: 24 mL/min/kg
bioavailability [43]: 11%
CLint scaled [44]: 19 mL/min/kg
clearance [45]: 36 mL/min/kg
SMILES: O=C(Nc1ccc(C[C@@H]2CC[C@H]([C@H](O)c3cccnc3)N2)cc1)[C@@H]1CCc2ccnn21
IC50 [22]: > 30000 nM
IC50 [47]: > 30000 nM
IC50 [40]: > 30000 nM
Activity (Rattus norvegicus [48]): 69%
Activity (Rattus norvegicus [46]): Dose-dependent effect
